Test results published in ChEMBL document CHEMBL4613298, “GPBAR1 Activation by C6-Substituted Hyodeoxycholane Analogues Protect against Colitis” (ACS Med Chem Lett, 2020).
Calls of active or inactive are those of the source. No cut-off for these calls is given here.

What was measured:
[1] = biological target: T1, G-protein coupled bile acid receptor 1 (Homo sapiens) (UniProt Q8TDU6); assay: Transactivation of human GPBAR1 receptor expressed in HEK293T cells assessed as maximum receptor activation at 10 uM after 18 hrs by cAMP response element driven renilla-luciferase dual reporter gene assay relative to TLCA; type: functional, cell-based; settings: HEK-293T
T1 sequence (whole entry): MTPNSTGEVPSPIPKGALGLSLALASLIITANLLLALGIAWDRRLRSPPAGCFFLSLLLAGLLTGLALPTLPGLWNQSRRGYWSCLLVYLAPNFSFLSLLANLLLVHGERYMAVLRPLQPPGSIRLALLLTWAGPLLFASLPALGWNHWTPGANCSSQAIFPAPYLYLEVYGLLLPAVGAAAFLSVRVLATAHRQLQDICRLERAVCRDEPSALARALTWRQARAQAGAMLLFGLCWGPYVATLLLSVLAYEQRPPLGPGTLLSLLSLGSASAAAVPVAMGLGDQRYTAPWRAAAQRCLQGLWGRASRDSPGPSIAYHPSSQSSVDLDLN
Summary of the method: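 HEK-293T cells transfected with GPBAR1 and a CRE-driven luciferase reporter, exposed to compound at 10 μM. Efficacy is maximal CRE transactivation as percent of that caused by TLCA (10 μM). One experiment, triplicate.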

[2] = biological target: T2, Bile acid receptor (Homo sapiens) (UniProt Q96RI1); assay: Transactivation of FXR (unknown origin) expressed in HepG2 cells co-expressing pSG5RXR/pGL4.70 assessed as maximum receptor activation at 10 uM after 18 hrs by IR1 driven dual renilla-luciferase reporter gene assay relative to relative to CDCA; type: cell-based
T2 sequence (whole entry): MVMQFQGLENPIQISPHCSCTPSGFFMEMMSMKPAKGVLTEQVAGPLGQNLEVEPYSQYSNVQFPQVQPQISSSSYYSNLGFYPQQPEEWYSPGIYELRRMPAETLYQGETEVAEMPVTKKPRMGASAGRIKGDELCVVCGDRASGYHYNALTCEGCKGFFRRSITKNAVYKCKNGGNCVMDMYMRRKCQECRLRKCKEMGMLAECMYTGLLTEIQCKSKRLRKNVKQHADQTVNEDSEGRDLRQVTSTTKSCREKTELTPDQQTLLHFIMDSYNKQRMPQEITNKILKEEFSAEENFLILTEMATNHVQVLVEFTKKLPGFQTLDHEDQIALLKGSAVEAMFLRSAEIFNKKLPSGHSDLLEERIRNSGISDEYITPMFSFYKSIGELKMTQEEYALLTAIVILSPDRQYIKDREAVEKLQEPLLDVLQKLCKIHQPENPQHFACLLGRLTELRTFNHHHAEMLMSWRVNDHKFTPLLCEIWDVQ
Summary of the method: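 FXR reporter assay in HepG2 cells transfected with FXR and an IR1-driven luciferase reporter, compound at 10 μM. Efficacy is maximal IR1 transactivation relative to CDCA (10 μM). One experiment, triplicate.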

Homo sapiens = organism: Homo sapiens; assay: Selectivity index, ratio of transactivation of human GPBAR1 receptor expressed in HEK293T cells assessed as maximum receptor activation at 10 uM to transactivation of human FXR (unknown origin) expressed in HepG2 cells co-expressing pSG5RXR/pGL4.70 assessed as maximum receptor activation at 10 uM; type: cell-based
Summary of the method: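 Ratio of percent activity at GPBAR1 (HEK-293T, CRE-luciferase, 10 μM, vs TLCA 10 μM) to percent activity at FXR (HepG2, IR1-luciferase, 10 μM, vs CDCA 10 μM). Both taken from the same triplicate experiment.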

[3] = Aqueous solubility of compound in pH 7.4 PBS/MeOH at 10 mM after 24 hrs by LC-MS analysis; type: physicochemical; settings: buffer, pH 7.4, 24 h, 10000 µM
[4] = biological target: T1, G-protein coupled bile acid receptor 1 (Homo sapiens); assay: Agonist activity at GPBAR1 receptor in human THP1 cells assessed as reduction in LPS-induced IL-1beta expression at 10 uM after 18 hrs by RT-PCR analysis; type: cell-based; settings: THP-1
Summary of the method: (§1)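 THP1 monocytic/macrophage cells primed with LPS, then coincubated with or without test agent at 10 μM; expression of cytokine genes (IL-1β, IL-6, TNF-α, IL-10) measured.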

[5] = biological target: T1, G-protein coupled bile acid receptor 1 (Homo sapiens); assay: Agonist activity at GPBAR1 receptor in human THP1 cells assessed as reduction in LPS-induced IL-6 expression at 10 uM after 18 hrs by RT-PCR analysis; type: cell-based; settings: THP-1; summary of the method: as §1
[6] = biological target: T1, G-protein coupled bile acid receptor 1 (Homo sapiens); assay: Agonist activity at GPBAR1 receptor in human THP1 cells assessed as reduction in LPS-induced TNFalpha expression at 10 uM after 18 hrs by RT-PCR analysis; type: cell-based; settings: THP-1; summary of the method: as §1
[7] = biological target: T1, G-protein coupled bile acid receptor 1 (Homo sapiens); assay: Agonist activity at GPBAR1 receptor in LPS-stimulated human THP1 cells assessed as increase in IL-10 expression at 10 uM after 18 hrs by RT-PCR analysis; type: cell-based; settings: THP-1; summary of the method: as §1
Mus musculus [8] = assay: Anti-colitis activity in Gpbar1 (+/+) TNBS-induced C57BL/6NCrl mouse model of colitis assessed as decrease in Clinical Disease activity index at 30 mg/kg, po; type: functional, organism-based
Summary of the method: (§2)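 Gpbar1+/+ and Gpbar1–/– mice given TNBS alone or with test agent at 30 mg/kg; body weight change and CDAI followed over the colitis course; colon sections H&E stained (10× magnification); n = 5 per group.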

Mus musculus [9] = assay: Antiinflammatory activity in Gpbar1 (+/+) TNBS-induced C57BL/6NCrl mouse model of colitis assessed as reduction in IL-6 mRNA expression at 30 mg/kg, po by RT-PCR analysis; type: functional, organism-based
Summary of the method: (§3)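 Gpbar1+/+ and Gpbar1–/– mice given TNBS alone or with test agent at 30 mg/kg; colon samples analysed by RT-PCR for relative mRNA of Il-1β, Il-6, Tnf-α, Il-10 and Gpbar1.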

Mus musculus [10] = assay: Antiinflammatory activity in Gpbar1 (+/+) TNBS-induced C57BL/6NCrl mouse model of colitis assessed as reduction in IL-1beta mRNA expression at 30 mg/kg, po by RT-PCR analysis; type: functional, organism-based; summary of the method: as §3
Mus musculus [11] = assay: Antiinflammatory activity in Gpbar1 (+/+) TNBS-induced C57BL/6NCrl mouse model of colitis assessed as reduction in TNFalpha mRNA expression at 30 mg/kg, po by RT-PCR analysis; type: functional, organism-based; summary of the method: as §3
Mus musculus [12] = assay: Antiinflammatory activity in Gpbar1 (+/+) TNBS-induced C57BL/6NCrl mouse model of colitis assessed as increase in IL-10 mRNA expression at 30 mg/kg, po by RT-PCR analysis; type: functional, organism-based; summary of the method: as §3
Mus musculus [13] = assay: Effect on IL-6 mRNA expression in Gpbar1 deficient TNBS-induced C57BL/6NCrl mouse model of colitis harboring assessed as reduction in IL-6 mRNA expression at 30 mg/kg, po by RT-PCR analysis; type: functional, organism-based; summary of the method: as §3
Mus musculus [14] = assay: Effect on IL-1beta mRNA expression in Gpbar1 deficient TNBS-induced C57BL/6NCrl mouse model of colitis harboring […] expression at 30 mg/kg, po by RT-PCR analysis; type: functional, organism-based; summary of the method: as §3
Mus musculus [15] = assay: Effect on TNFalpha mRNA expression in Gpbar1 deficient TNBS-induced C57BL/6NCrl mouse model of colitis harboring […] expression at 30 mg/kg, po by RT-PCR analysis; type: functional, organism-based; summary of the method: as §3
Mus musculus [16] = assay: Effect on IL-10 mRNA expression in Gpbar1 deficient TNBS-induced C57BL/6NCrl mouse model of colitis harboring […] expression at 30 mg/kg, po by RT-PCR analysis; type: functional, organism-based; summary of the method: as §3
Mus musculus [17] = assay: Anti-colitis activity in Gpbar1 (+/+) TNBS-induced C57BL/6NCrl mouse model of colitis assessed as effect on body weight loss at 30 mg/kg, po; type: functional, organism-based; summary of the method: as §2
Mus musculus [18] = assay: Anti-colitis activity in Gpbar1 (+/+) TNBS-induced C57BL/6NCrl mouse model of colitis assessed as colon damage at 30 mg/kg, po by H and E staining analysis; type: functional, organism-based; summary of the method: as §2
Mus musculus [19] = assay: Anti-colitis activity in Gpbar1 (-/-) TNBS-induced C57BL/6NCrl mouse model of colitis assessed as decrease in Clinical Disease activity index at 30 mg/kg, po; type: functional, organism-based; summary of the method: as §2
Mus musculus [20] = assay: Anti-colitis activity in Gpbar1 (-/-) TNBS-induced C57BL/6NCrl mouse model of colitis assessed as effect on body weight loss at 30 mg/kg, po; type: functional, organism-based; summary of the method: as §2
Mus musculus [21] = assay: Anti-colitis activity in Gpbar1 (-/-) TNBS-induced C57BL/6NCrl mouse model of colitis assessed as colon damage at 30 mg/kg, po by H and E staining analysis; type: functional, organism-based; summary of the method: as §2

CC[C@]1(O)C[C@H]2[C@@H]3CC[C@H]([C@H](C)CC#N)[C@@]3(C)CC[C@@H]2[C@@]2(C)CC[C@@H](O)C[C@@H]12
max activation [1]: 101%
max activation [2]: 12.3%
Selectivity Index (Homo sapiens): 8.2
solubility [3]: Soluble
Activity [4]: Active
Activity [5]: Active
Activity [6]: Active
Activity [7]: Active
Activity (Mus musculus [8]): Active
Activity (Mus musculus [9]): Active
Activity (Mus musculus [10]): Active
Activity (Mus musculus [11]): Active
Activity (Mus musculus [12]): Active
Activity (Mus musculus [13]): inactive
Activity (Mus musculus [14]): inactive
Activity (Mus musculus [15]): inactive
Activity (Mus musculus [16]): inactive
Activity (Mus musculus [17]): Active
Activity (Mus musculus [18]): Active
Activity (Mus musculus [19]): inactive
Activity (Mus musculus [20]): inactive
Activity (Mus musculus [21]): inactive
